Source: publication PMC3312795 (European Journal of Medicinal Chemistry, 2012)

Legend:
[1] = system: SA11 rotavirus; assay: Rotavirus; format: cell-based, rotavirus SA11 (primate G3); settings: SA11, MOI of 2, 12 hr post infection
Procedure, shortened: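 Confluent MA104 monolayers inoculated 1 hr, PBS-washed, then held in MEM with test compound (below 50 μM; below 20 μM for some) or 0.1% DMSO plus trypsin 1 μg/ml. At 12 hr, IFA: methanol fix (RT, 30 min), anti-VP6 mAb, FITC anti-mouse IgG. Western: lysates sonicated, 10% gel, anti-VP6 with β-actin loading control, chemiluminescent detection.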

[2] = system: Huh-7 cells; assay: Lipid droplet development in Huh-7 cells; format: cell-based, human; settings: various concentrations
Procedure, shortened: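 Spontaneous lipid droplet formation in confluent Huh-7 cells given various concentrations of test compound or 0.1% DMSO mock for 72 hr. Medium then replaced with NBD-cholesterol (1 μg/ml) medium for a further 12 hr. Cells fixed in 4% formaldehyde for 10 min, PBS-washed, and fluorescence viewed by microscopy. Untreated 1-day-old and 4-day-old cells served as references.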

[3] = system: SA11 rotavirus; assay: Pre-treatment of SA11 rotavirus with compound; format: cell-based, rotavirus SA11 (primate G3); settings: pre-treatment with compound at 100 M (so in the source), 37 °C for 2 hrs
[4] = system: SA11 rotavirus; assay: Rotavirus; format: cell-based, rotavirus SA11 (primate G3); settings: MA104, in Primates, 24 h, read-out: ED50, rotavirus (SA11) replication, MA104 cells, TCID50 titers at 24 hr post infection, average of at least 3 independent tests

| Structure (SMILES) | anti-rotaviral effects by Western blot analysis and IFA [1] | suppression of increase in lipid droplets [2] | effect of pre-treatment of SA11 rotavirus on viral titer (virucidal effect) [3] | EC50 [4] |
| --- | --- | --- | --- | --- |
| CCC/C=C/C/C=C/C=C/C=N/N1CCCS1(=O)=O [1ba, 2-[(2E,4E,7E)-Undeca-2,4,7-trienylideneamino]-1,1-dioxo-1-isothiazolidine] | confirmed | dose-dependent | – | – |
| CCC/C=C/C/C=C/C=C/CNc1ccc(C(=O)O)cc1 [1e, 4-((2E,4E,7E)-Undeca-2,4,7-trienylamino)benzoic acid] | confirmed | dose-dependent | did not affect the viral titer | – |
| C=C(C)[C@@H]1CC[C@]2(C(=O)O)CC[C@]3(C)[C@H](CC[C@@H]4[C@@]5(C)CC[C@H](O)C(C)(C)[C@@H]5CC[C@]43C)[C@@H]12 [Betulinic acid, betulinic acid] | – | – | – | 11.3 to 28.5 µM |
| C=C1C(=O)O[C@H](CCCCCCCC)[C@H]1C(=O)O [C75] | – | – | – | 11.3 to 28.5 µM |
| CCCCCCCCCCCCCCCCNc1ccc(C(=O)O)cc1 [PHB, hexadecylamino-p-amino benzoic acid] | – | – | – | 11.3 to 28.5 µM |
| CCC/C=C/C/C=C/C=C/C=N/NN=O [Triacsin C] | confirmed | dose-dependent | did not affect the viral titer | – |
